Key:
[1] = Phase I, solid tumors; ref Dean et al., 2016; cited from earlier work
xenograft tumor models = assay: Xenograft tumor models, summary statements across models; type: in vivo, mice; settings: three NSCLC studies (CALU6, A549, CTG-0165_P + 6)
Method in brief: (§1)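 Mice with NSCLC cell-line (CALU-6, A549) or patient-derived tumors were randomized by tumor size and dosed once mean tumor size reached 150–200 mm3; ≥10 mice/group. FASN inhibitor 60 mg/kg by oral gavage once daily; paclitaxel 10 mg/kg iv every 4 days or docetaxel 8 or 6 mg/kg iv every 7 days. In combinations, FASN inhibitor was given 2 h before taxane. TGI is % tumor growth from treatment start, drug vs vehicle groups.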

[2] = test system: CALU6 NSCLC adenocarcinoma cell line xenograft; assay: CALU6 NSCLC xenograft tumor growth; type: in vivo, mice; settings: CALU-6; TVB-3166 60 mg/kg oral once daily; paclitaxel 10 mg/kg iv every 4 days
Method in brief: as §1

MRC-5 lung fibroblasts = type: cell-based; settings: MRC-5 fibroblasts
[3] = test system: 22Rv1 prostate tumor cells; assay: Soft agar colony formation; type: cell-based
Method in brief: (§2)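 Cells were plated in 0.35% agarose in IMDM with 10% FBS, 1% non-essential amino acids and 1% L-glutamine, containing a dose–response matrix of FASN inhibitor and paclitaxel. This layer sat over a 0.6% bacto-agar base in the same medium. A compound-containing liquid feeder layer was changed weekly. After 3–4 weeks, colonies were stained with 0.005% crystal violet and wells imaged.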

[4] = test system: β-tubulin mRNA in 22Rv1 prostate tumor cells; assay: β-tubulin mRNA expression by RNA sequencing; type: cell-based; settings: 22Rv1 cells, 48 h, 1 μM TVB-3166
[5] = test system: CALU6 non-small-cell lung tumor cells; assay: Soft agar colony formation; type: cell-based
Method in brief: as §2

Phospho-b-Catenin (S675) = type: in vivo; settings: A549 xenograft tumors, 2 h after final dose on day 20
Method in brief: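 Xenograft tumors were harvested 2 h after the last dose, flash frozen and lysed in buffer with protease and phosphatase inhibitors. Protein was measured by BCA. Lysates from individual mice in each group were pooled so each tumor contributed equal total protein. Western blots were imaged on an infrared imager. Pools were run once, with no statistical testing.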

palmitoyl-β-tubulin = assay: Tubulin palmitoylation in NSCLC cell lines; type: cell-based; settings: A549 cells, 20 μM for 18 h
palmitoyl-α-tubulin = assay: Tubulin palmitoylation in NSCLC cell lines; type: cell-based; settings: A549 cells, 20 μM for 18 h

Cc1nnc(-c2cc(C(=O)N3CCC(c4ccc(C#N)cc4)CC3)c(C)cc2C2CCC2)[nH]1 [TVB-2640]
oral bioavailability and pharmacokinetics [1]: excellent

CC(=O)O[C@H]1C(=O)[C@@]2(C)[C@H]([C@H](OC(=O)c3ccccc3)[C@]3(O)C[C@H](OC(=O)[C@H](O)[C@@H](NC(=O)c4ccccc4)c4ccccc4)C(C)=C1C3(C)C)[C@]1(OC(C)=O)CO[C@@H]1C[C@@H]2O [Paclitaxel]
tumor growth inhibition, single agent (xenograft tumor models): 48–63% | TGI vs. vehicle [2]: 63% | effect on microtubule organization in non-tumor cells (MRC-5 lung fibroblasts): very little effect | soft agar colony growth ([3]; 3 nM paclitaxel): strong inhibition of colony growth | soft agar colony growth ([3]; paclitaxel 0.3 or 1.0 nM): did not affect colony size or number | β-tubulin mRNA expression compared to DMSO [4]: no effect | soft agar colony growth ([5]; 3 nM paclitaxel): strong inhibition of colony growth | soft agar colony growth ([5]; paclitaxel 0.3 or 1.0 nM): did not affect colony size or number

CC(=O)O[C@@]12CO[C@@H]1C[C@H](O)[C@@]1(C)C(=O)[C@H](O)C3=C(C)[C@@H](OC(=O)[C@H](O)[C@@H](NC(=O)OC(C)(C)C)c4ccccc4)C[C@@](O)([C@@H](OC(=O)c4ccccc4)[C@H]21)C3(C)C [Docetaxel]
inhibition of β-catenin S675 phosphorylation (Phospho-b-Catenin (S675)): 25%

CCCCCCCCCCCCCCC(Br)C(=O)O (stereo not drawn) [2-Bromo-Palmitate, 2-bromopalmitate]
decrease of palmitoyl-β-tubulin level (palmitoyl-β-tubulin): 79% | decrease of palmitoyl-α-tubulin level (palmitoyl-α-tubulin): 27%

Source: PMC5474427 (EBioMedicine, 2016)
